# Published values of several laboratories.
# Protocols differ between the studies behind these lines.
# KCNH2: Voltage-gated inwardly rectifying potassium channel KCNH2 (KCNH2, Homo sapiens, UniProt Q12809)
Structure (SMILES),tested on,assay,test system,conditions,endpoint,result
CO[C@H]1/C=C/O[C@@]2(C)Oc3c(C)c(O)c4c(O)c(c(/C=N/N5CCN(C6CCCC6)CC5)c(O)c4c3C2=O)NC(=O)/C(C)=C\C=C\[C@H](C)[C@H](O)[C@@H](C)[C@@H](O)[C@@H](C)[C@H](OC(C)=O)[C@@H]1C,,,"male Sprague-Dawley rat, plasma","intravenous, 10 mg/kg, single dose",MRT,24.4 h
CC[C@H](C)CCCCC(=O)N[C@@H](CCN)C(=O)N[C@H](C(=O)N[C@@H](CCN)C(=O)N[C@H]1CCNC(=O)[C@H]([C@@H](C)O)NC(=O)[C@H](CCN)NC(=O)[C@H](CCN)NC(=O)[C@H](CC(C)C)NC(=O)[C@@H](CC(C)C)NC(=O)[C@H](CCN)NC1=O)[C@@H](C)O,,,"male Sprague-Dawley rat, plasma","subcutaneous, 10 mg/kg",MRT(0-inf),4.88 h
Cc1[nH]c(C)c(S(=O)(=O)Nc2ccc(S(F)(F)(F)(F)F)cc2)c1C(=O)N1CCC(F)(F)C1,KCNH2,"ion current, inhibitor, patch clamp",,,IC50,> 30 µM
CC(C)CC(=O)OC[C@H]1O[C@@](C#N)(c2ccc3c(N)ncnn23)[C@H](O)[C@@H]1O,KCNH2,ligand displacement,,20 µM,inhibition,-3%
O=c1nc(NO)ccn1[C@@H]1O[C@H](CO)[C@@H](O)[C@H]1O,Caco-2,cell growth or viability,,,CC50,> 100 µM
Cc1cccc(C)c1NC(=O)C1CCCCN1 (centres unmarked),KCNH2,"ion current, inhibitor, patch clamp",,100 µM,inhibition,19.4%
N#C[C@@]1(n2ccc(N)nc2=O)O[C@H](CO)[C@@H](O)[C@H]1O,Caco-2,cell growth or viability,,,CC50,> 100 µM
COc1ccc(F)cc1C(=O)NCc1ccc(-c2nn([C@@H](C)C(F)(F)F)c(N)c2C(N)=O)cc1,,,"human, plasma","oral, 200 mg, single dose, fasted",Tmax,2.5 h
